Published values of several laboratories.
Compare with care: the assays were run in different laboratories.
Target: Serine/threonine-protein kinase Sgk1 (SGK1, Homo sapiens, UniProt O00141)
Sequence (O00141 1-431, as in one of the studies): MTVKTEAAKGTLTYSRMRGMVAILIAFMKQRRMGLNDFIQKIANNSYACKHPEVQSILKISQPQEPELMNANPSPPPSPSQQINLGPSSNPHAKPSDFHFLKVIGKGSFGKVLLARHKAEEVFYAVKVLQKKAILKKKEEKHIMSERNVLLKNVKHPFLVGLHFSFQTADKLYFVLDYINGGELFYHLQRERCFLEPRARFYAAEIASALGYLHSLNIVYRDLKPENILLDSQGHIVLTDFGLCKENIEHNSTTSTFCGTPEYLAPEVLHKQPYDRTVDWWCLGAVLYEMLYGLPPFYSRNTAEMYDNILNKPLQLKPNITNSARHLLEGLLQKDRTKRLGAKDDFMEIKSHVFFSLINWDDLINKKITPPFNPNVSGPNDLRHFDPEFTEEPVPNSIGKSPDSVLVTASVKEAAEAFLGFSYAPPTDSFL

| SMILES | test | setting | remaining binding [%] |
| --- | --- | --- | --- |
| CN(C)c1ncc(F)c(-c2cnn3ncccc23)n1 | binding | 1 µM | 79 |
| COc1ncc2cc3ccccc3nc2c1C#N | cell-free assay, competition with immobilised ligand | 5 µM | 94 |
| CN(C)c1nccc(-c2cnn3ncccc23)n1 | binding | 1 µM | 69 |
| CC1=C(C#N)[C@@H](c2ccc3[nH]nc(C)c3c2)C(C#N)=C(c2ccc(Cl)cc2)N1 | cell-free assay, competition with immobilised ligand | 1 µM | 100 |
| Nc1ncc2c(n1)-c1c([nH]c3ccc(C#CC4CC4)cc13)CCCC2 | binding, competition with immobilised ligand | 1 µM | 88 |
| CN(C)C(=O)Cn1cc(-c2nc([C@@](C)(c3ccc(-c4cnc(N)nc4)cc3)C3CC3)no2)cn1 | cell-free assay, competition with immobilised ligand | 1 µM | 91 |
| N[C@@H]1CCN(c2nccc(-c3cnn4ncccc34)n2)C1 | binding | 1 µM | 100 |
| CCCCN(CCCC)C(=O)CN1C[C@@H](c2cc(OC)c3c(c2)OCO3)[C@H](C(=O)O)[C@H]1CC(C)(C)CCC | cell-free assay, competition with immobilised ligand | 1 µM | 77.6 |
| COc1ccnn2ncc(-c3ccnc(N(C)C)n3)c12 | binding | 1 µM | 80 |
| CS(=O)(=O)c1cc(C2(NC(=O)c3cncc4c3cnn4-c3ccc(F)cc3)CC2)ccn1 | cell-free assay, competition with immobilised ligand | 1 µM | 97 |
| C[C@@H](c1ccc(-n2cnc3c(N)ncnc32)cc1)N1CCc2nn(C)c(Cc3ccccc3)c2C1=O | binding, competition with immobilised ligand | 0.1 µM | 61 |
| C=CC(=O)N1CCC(C(=O)NCC(=O)N2CCN(c3nc(-c4cnc(N)nc4C(F)F)nc(N4CCOCC4)n3)CC2)CC1 | binding, competition with immobilised ligand | 1 µM | 85 |
| Cc1cc(NC(=O)c2cccc(S(F)(F)(F)(F)F)c2)cc(-n2ccn3nc(-c4cccnc4)cc23)c1 | cell-free assay, competition with immobilised ligand | 1 µM | 81.3 |
| O=C(NCCCN1CCOCC1)c1ccc(Nc2ncc(Cl)c(-c3ccc(Cl)s3)n2)cc1 | binding, competition with immobilised ligand | 1 µM | 5.8 |
| O=C(NCC1CCOCC1)c1n[nH]cc1NC(=O)c1c(F)cccc1F | binding, competition with immobilised ligand | 1 µM | 89 |
| O=C(NCCCN1CCOCC1)c1ccc(Nc2nccc(-c3cc4ccccc4s3)n2)cc1 | binding, competition with immobilised ligand | 1 µM | 8 |
| CN(C)CC#Cc1ccc(OCCCc2sc(N3CCc4cccc(C(=O)Nc5nc6ccccc6s5)c4C3)nc2C(=O)O)c(F)c1 | cell-free assay, competition with immobilised ligand | 1 µM | 100 |
| c1cncc(-c2cccc(Nc3nccc(NC4CCCCC4)n3)c2)c1 | binding, competition with immobilised ligand | 10 µM | 92 |
| Cc1cnn2ncc(-c3ccnc(N(C)C)n3)c2c1 | binding | 1 µM | 73 |
| CNC(=O)[C@@H]1CC[C@@H](n2c(-c3ccc4cnccc4c3)nc3ccc(C(=O)NCc4cccc(C(N)=O)c4)cc32)C1 | binding, competition with immobilised ligand | 1 µM | 94 |
| C[C@@H]1CCN(c2nccc(-c3cnn4ncccc34)n2)C1 | binding | 1 µM | 58 |
| O=C(c1ccc(Nc2ncc(Cl)c(-c3cc4ccccc4s3)n2)cc1)N1CCC(N2CCCC2)CC1 | binding, competition with immobilised ligand | 1 µM | 0.1 |
